Source: ChEMBL document CHEMBL2169744, “Discovery and optimization of potent and selective imidazopyridine and imidazopyridazine mTOR inhibitors” (Bioorg Med Chem Lett, 2012)
≈ marks a conversion by molar mass, not a printed value.

Columns and labels:
[1] = Oral bioavailability in rat at 5 mg/kg; type: ADME, organism-based; settings: in vivo
Summary of the method: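 Rat oral PK at 5.0 mpk in 1% Tween 80, 2% HPMC, 97% H2O, pH 2.2 (methanesulfonic acid).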

[2] = target: Phosphatidylinositol 4,5-bisphosphate 3-kinase catalytic subunit alpha isoform (Homo sapiens, UniProt P42336); experiment: Inhibition of PI3Kalpha by AlphaScreen assay
Chain of Phosphatidylinositol 4,5-bisphosphate 3-kinase catalytic subunit alpha isoform (P42336 whole entry, canonical isoform): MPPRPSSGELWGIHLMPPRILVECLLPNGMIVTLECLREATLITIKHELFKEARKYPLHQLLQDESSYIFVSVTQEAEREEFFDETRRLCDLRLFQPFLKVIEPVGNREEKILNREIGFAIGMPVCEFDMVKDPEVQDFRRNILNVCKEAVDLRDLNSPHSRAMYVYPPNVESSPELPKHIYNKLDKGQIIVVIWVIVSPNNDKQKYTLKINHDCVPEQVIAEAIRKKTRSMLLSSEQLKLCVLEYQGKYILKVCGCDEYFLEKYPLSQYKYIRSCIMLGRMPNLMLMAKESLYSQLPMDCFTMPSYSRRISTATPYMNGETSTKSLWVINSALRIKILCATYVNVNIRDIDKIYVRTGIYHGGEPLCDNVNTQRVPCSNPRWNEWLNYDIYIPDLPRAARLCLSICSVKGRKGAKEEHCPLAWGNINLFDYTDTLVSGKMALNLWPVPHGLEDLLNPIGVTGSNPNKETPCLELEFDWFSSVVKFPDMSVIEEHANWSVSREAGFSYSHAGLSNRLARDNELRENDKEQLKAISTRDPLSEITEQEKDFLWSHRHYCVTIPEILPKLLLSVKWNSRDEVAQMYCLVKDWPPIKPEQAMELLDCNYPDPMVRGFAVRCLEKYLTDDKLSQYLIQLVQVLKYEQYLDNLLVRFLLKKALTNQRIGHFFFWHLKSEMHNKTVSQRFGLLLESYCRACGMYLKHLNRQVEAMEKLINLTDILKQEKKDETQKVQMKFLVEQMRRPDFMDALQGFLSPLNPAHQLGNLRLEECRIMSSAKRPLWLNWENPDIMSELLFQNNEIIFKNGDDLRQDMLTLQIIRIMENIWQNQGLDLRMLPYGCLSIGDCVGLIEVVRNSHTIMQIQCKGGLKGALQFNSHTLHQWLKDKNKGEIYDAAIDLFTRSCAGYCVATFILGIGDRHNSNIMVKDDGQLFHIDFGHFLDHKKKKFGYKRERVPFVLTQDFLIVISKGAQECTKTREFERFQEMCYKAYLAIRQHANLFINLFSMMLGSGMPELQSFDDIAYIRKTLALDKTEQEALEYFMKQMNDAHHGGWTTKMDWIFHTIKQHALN

[3] = Half life in rat at 0.5 mg/kg, iv; type: ADME, organism-based; set-up: dose 0.5 mg/kg, route intravenous; settings: in vivo
[4] = Clearance in rat at 0.5 mg/kg, iv; type: ADME, organism-based; set-up: dose 0.5 mg/kg, route intravenous; settings: in vivo
[5] = Solubility of the compound in simulated intestinal fluid; type: physicochemical
[6] = target: Serine/threonine-protein kinase mTOR (Homo sapiens, UniProt P42345); experiment: Inhibition of mTOR by LanthaScreen assay
[7] = Inhibition of mTORC1-mediated 4EBP1-phosphorylation in human U87 cells; type: cell-based, U-87MG ATCC
[8] = Volume of distribution at steady state in rat at 0.5 mg/kg, iv; type: ADME, organism-based; set-up: dose 0.5 mg/kg, route intravenous; settings: in vivo, read-out: Vdss
[9] = Clearance in rat at 1 mg/kg, iv; type: ADME, organism-based; set-up: dose 1 mg/kg, route intravenous; settings: in vivo
[10] = Inhibition of mTORC2-mediated AKT Ser473-phosphorylation in human U87 cells; type: cell-based, U-87MG ATCC; settings: U-87 MG
Summary of the method: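 Cell assay in U87 cells measuring pAKT (S473), n ≥ 2.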

[11] = Plasma protein binding in rat at 5 mg/kg, po; type: ADME, organism-based; set-up: dose 5 mg/kg, route oral; settings: read-out: PPB (converted)
Rattus norvegicus = species: Rattus norvegicus; experiment: Unbound clearance in rat; type: ADME, organism-based; settings: in vivo
[12] = AUC in rat at 0.5 mg/kg, iv; type: ADME, organism-based, Plasma; set-up: dose 0.5 mg/kg, route intravenous; settings: plasma
[13] = Homo sapiens, U-87 MG, read-out: IC50

| Structure (SMILES) | bioavailability [1] [%] | IC50 [2] [µM] | half-life [3] [min] | clearance [4] [mL/min/kg] | solubility [5] [µg/mL] | IC50 [6] [µM] | IC50 [7, 13] [µM] | Vd [8] [L/kg] | clearance [9] [mL/min/kg] | IC50 [10] [µM] | fraction unbound [11] | CL free (Rattus norvegicus) [mL/min/kg] | AUC [12] [µM·h] | IC50 ([7]; u-87mg atcc) |
| --- | --- | --- | --- | --- | --- | --- | --- | --- | --- | --- | --- | --- | --- | --- |
| CNc1cc(-c2c(Nc3cc[nH]n3)nc3cccnn23)nc(C)n1 | 29 | 1.14 | 15.6 | 80 | 7 (≈ 21.8 µM) | 0.063 | 0.706 | 1.3 | – | – | – | – | – | – |
| CC(=O)Nc1cccc(-c2ccc3nc(Nc4cc[nH]n4)c(-c4nc(C)nc(N)n4)n3c2)c1 | – | 0.096 | – | – | – | – | 0.115 | – | 33.3 | 0.029 | – | – | – | – |
| CC(=O)Nc1cc(-c2c(Nc3ccn(C)n3)nc3ccccn23)nc(C)n1 | 4 | 4.58 | 39.6 | 10 | – | 0.067 | 0.94 | 0.6 | – | – | 0.056 | 180 | 2.3 | – |
| Cc1nc(N)nc(-c2c(Nc3cc[nH]n3)nc3ccc(-c4cccnc4C)cn23)n1 | – | 0.12 | – | – | – | 0.003 | 0.041 | – | 33.3 | 0.01 | – | – | – | – |
| Cc1nccc(-c2c(Nc3ccn[nH]3)nc3cccnn23)n1 | – | 3.02 | 13.8 | 31.7 | 14 (≈ 47.9 µM) | 0.141 | 2.17 | 0.62 | – | – | – | – | – | – |
| Cc1nc(N)nc(-c2c(Nc3cc[nH]n3)nc3ccc(-c4cccnc4)cn23)n1 | – | 0.119 | – | – | – | 0.003 | 0.101 | – | 33.3 | 0.012 | – | – | – | – |
| COc1ncccc1-c1ccc2nc(Nc3ccn[nH]3)c(-c3nc(C)nc(N)n3)n2c1 | – | 0.268 | – | – | – | 0.039 | 0.51 | – | 33.3 | 0.138 | – | – | – | – |
| Cc1nc(N)nc(-c2c(Nc3ccn[nH]3)nc3ccc(-c4cncnc4C)cn23)n1 | – | 0.068 | – | – | – | 0.003 | 0.057 | – | 33.3 | 0.006 | – | – | – | – |
| CC(=O)Nc1cc(-c2c(Nc3cc[nH]n3)nc3ccccn23)nc(C)n1 | – | 0.112 | 31.2 | 38.3 | – | 0.009 | 0.06 | 1.2 | – | – | – | – | 0.6 | – |
| CC(=O)Nc1cc(-c2c(Nc3ccn(C)n3)nc3cccnn23)nc(C)n1 | 34 | 1.66 | 23.4 | 18.3 | – | 0.055 | 1.23 | 0.8 | – | – | 0.033 | 555 | 1.3 | – |
| Cc1nc(N)nc(-c2c(Nc3cc[nH]n3)nc3ccc(-c4cnccc4C)cn23)n1 | – | 0.073 | – | – | – | 0.002 | 0.049 | – | 33.3 | 0.013 | – | – | – | – |
| Cc1nc(N)nc(-c2c(Nc3ccn(C)n3)nc3ccc(-c4cncnc4)cn23)n1 | – | 0.635 | 15.6 | 41.7 | 1 (≈ 2.5 µM) | 0.076 | – | 1 | – | – | – | – | – | Not Active |
| Cc1nc(N)nc(-c2c(Nc3cc[nH]n3)nc3ccc(-c4ccccc4C)cn23)n1 | – | 0.393 | – | – | – | 0.021 | 0.652 | – | 33.3 | 0.054 | – | – | – | – |
| Cc1nc(Nc2cnn(C3CCOC3)c2)cc(-c2c(Nc3ccn[nH]3)nc3cccnn23)n1 (configuration not stated) | – | 0.105 | 21.6 | 100 | > 200 | 0.036 | 0.146 | 3.2 | – | – | – | – | – | – |
| Cc1nc(N)nc(-c2c(Nc3cc[nH]n3)nc3ccc(-c4ccccc4F)cn23)n1 | – | 0.648 | – | – | – | 0.015 | 0.067 | – | 33.3 | 0.064 | – | – | – | – |
| CC(=O)Nc1cc(-c2c(Nc3ccn(C)n3)nc3ccc(-c4cnco4)cn23)nc(C)n1 | 3 | 3.17 | 42 | 117 | – | 0.02 | 0.347 | 4.1 | – | – | – | – | 0.2 | – |
| Cc1nc(N)nc(-c2c(Nc3cc[nH]n3)nc3ccc(-c4cncnc4)cn23)n1 | – | 0.085 | – | – | – | 0.002 | 0.093 | – | 33.3 | 0.005 | – | – | – | – |
| Cc1cc(-c2ccc3nc(Nc4cc[nH]n4)c(-c4nc(C)nc(N)n4)n3c2)on1 | – | 0.177 | – | – | – | 0.003 | 0.072 | – | 33.3 | 0.007 | – | – | – | – |
| Cc1nc(N)nc(-c2c(Nc3ccn[nH]3)nc3ccc(-c4cccc(F)c4)cn23)n1 | – | 0.654 | – | – | – | 0.027 | 0.912 | – | 33.3 | 0.073 | – | – | – | – |
| CC(=O)Nc1cc(-c2c(Nc3cc[nH]n3)nc3cccnn23)nc(C)n1 | 46 | 0.047 | 49.2 | 43.3 | 200 (≈ 572 µM) | 0.003 | 0.045 | 6.3 | – | – | 0.056 | – | 0.6 | – |
| Cc1nc(N)nc(-c2c(Nc3ccn[nH]3)nc3ccc(-c4cnn(C5CC5)c4)cn23)n1 | – | 0.144 | – | – | – | 0.002 | 0.058 | – | 33.3 | 0.008 | – | – | – | – |
| Cc1cc(-c2ccc3nc(Nc4cc[nH]n4)c(-c4nc(C)nc(N)n4)n3c2)ccn1 | – | 0.239 | – | – | – | 0.004 | 0.222 | – | 33.3 | 0.023 | – | – | – | – |
| CC(=O)Nc1cc(-c2c(Nc3ccn(C)n3)nc3ccc(-c4cnn(C(C)C)c4)cn23)nc(C)n1 | 8 | > 125 | 258 | 8.33 | – | 0.016 | 0.694 | 2.1 | – | – | 0.004 | – | 1.8 | – |
| Cc1nc(Nc2cnccn2)cc(-c2c(Nc3ccn[nH]3)nc3cccnn23)n1 | – | 0.122 | 25.2 | 96.7 | – | 0.006 | 0.066 | 2.5 | – | – | – | – | – | – |
| Cc1nc(Nc2cccnn2)cc(-c2c(Nc3ccn[nH]3)nc3cccnn23)n1 | – | 0.173 | – | – | – | 0.024 | 0.276 | – | – | – | – | – | – | – |
| Cc1nc(N)nc(-c2c(Nc3cc[nH]n3)nc3ccc(-c4ccncc4)cn23)n1 | – | 0.306 | – | – | – | 0.006 | 0.326 | – | 33.3 | 0.026 | – | – | – | – |
| Cc1nc(Nc2cccnc2)cc(-c2c(Nc3ccn[nH]3)nc3cccnn23)n1 | – | 1.14 | – | – | 1 (≈ 2.6 µM) | 0.147 | 6.39 | – | – | – | – | – | – | – |
| COc1cnnc(Nc2cc(-c3c(Nc4cc[nH]n4)nc4cccnn34)nc(C)n2)c1 | – | 0.054 | 70.8 | 103 | 175 (≈ 421 µM) | 0.003 | 0.085 | 9.1 | – | – | – | – | – | – |
| Cc1nc(N)nc(-c2c(Nc3ccn[nH]3)nc3ccc(-c4cncn4C)cn23)n1 | – | 0.463 | – | – | – | 0.005 | 0.276 | – | 33.3 | 0.023 | – | – | – | – |
